Experiment [1] is described as follows: Inhibition of histidine-tagged Escherichia coli ATCase catalytic domain assessed as N-carbamoyl-L-aspartate formation by colorimetric assay. In short, it runs like this: (§1)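 E. coli His-tagged C3 (catalytic subunit) ATCase, purified from pEK17/EK1104, at 75 ng/mL. Assay at room temperature in 0.1 M Tris-acetate pH 8.3 with 10 mM L-aspartate. […] N-carbamoyl-L-aspartate formation was read colorimetrically. Ki and inhibition mode were taken from the kinetics.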

Experiment [2] has as its system Escherichia coli. Put plainly: Inhibition of histidine-tagged Escherichia coli ATCase catalytic domain assessed as N-carbamoyl-L-aspartate formation at 0.5 to 6 uM by colorimetric assay. The gist of the method: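 E. coli His-tagged C3 ATCase catalytic subunit (75 ng/mL), purified from strain/plasmid pEK17/EK1104, run at room temperature in 0.1 M Tris-acetate pH 8.3 with 10 mM L-aspartate. N-carbamoyl-L-aspartate formation read colorimetrically. […] Ki and inhibition mode derived from these kinetics.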

For experiment [3], the system named is Escherichia coli. Nature of the experiment: Ratio of compound Ki to (2S)-2-(2-(hydroxy(hydroxymethyl)phosphoryl)acetamido)succinic acid Ki for histidine-tagged Escherichia coli ATCase catalytic domain.
Experiment [4] in a line: Uncompetitive inhibition of histidine-tagged Escherichia coli ATCase catalytic domain assessed as N-carbamoyl-L-aspartate formation by colorimetric assay. In short, it runs like this: as §1
Experiment [5] relates to Escherichia coli. Put plainly: Ratio of compound Ki to N-phosphonacetyl-L-aspartate Ki for histidine-tagged Escherichia coli ATCase catalytic domain.

Active and inactive are the calls of the source. The calls are words filed in the database; no cut-off is given here.

As usually defined, the Ki is a measure of affinity in units of concentration, obtained from inhibition or displacement.

Consider `O=C(O)C[C@@H](C(=O)O)N1CP(=O)(O)CC1=O`, for which the Ki result in experiment [1] is reported as “Not Active”.

For `O=C(O)C[C@H](NC(=O)CP(=O)(O)O)C(=O)O` [PALA], in experiment [1] (read-out: Ki), the Ki was found to be 16 nM.

`O=C(O)C[C@H](NC(=O)OCP(=O)(O)O)C(=O)O`: in experiment [1], the Ki entry is “Not Active”.

Turning to `O=C(O)CC(=O)N[C@@H](CC(=O)O)C(=O)O`, in the experiment on Escherichia coli [2], the inhibition result was “inactive”.

With `O=C(O)CCC(=O)N[C@@H](CC(=O)O)C(=O)O`, in the experiment on Escherichia coli [2], the inhibition entry was “inactive”.

On to `O=C(O)C[C@@H](C(=O)O)N1CCP(=O)(O)CC1`, for which, in experiment [1], the Ki entry is “Not Active”.

As for `O=C(O)C[C@H](NC(=O)CC(C(=O)O)C(=O)O)C(=O)O`, the inhibition result in the experiment with Escherichia coli [2] was “inactive”.

Turning to `O=C(O)C[C@H](NC(=O)CP(=O)(O)CCO)C(=O)O`, the Ratio Ki was 13 in the experiment with Escherichia coli [3] and 156 in the experiment on Escherichia coli [5]. In experiment [4], the Ki was found to be 2500 nM.

Consider `O=C(O)C[C@@H](C(=O)O)N1CCP(=O)(O)CC1=O`, for which the Ki in experiment [1] (read-out: Ki) amounted to 1000 nM. Further, the Ratio Ki in the experiment on Escherichia coli [5] was 63.

Take `O=C(O)C[C@H](NC(=O)NCP(=O)(O)O)C(=O)O`: the Ki in experiment [1] (read-out: Ki) was found to be 2100 nM. Moreover, in the experiment with Escherichia coli [5], the Ratio Ki worked out at 131.

For the compound `O=C(O)C[C@H](NC(=O)C[PH](=O)CO)C(=O)O` (some centres not stated), the Ki in experiment [1] (read-out: Ki) was found to be 190 nM. In addition, the Ratio Ki in the experiment with Escherichia coli [5] amounted to 12.

As for `O=C(O)C[C@H](NC(=O)COP(=O)(O)O)C(=O)O`, the Ki in experiment [1] (read-out: Ki) amounted to 210 nM. In addition, the Ratio Ki in the experiment on Escherichia coli [5] was 13.

Regarding `O=C(O)C[C@H](NC(=O)C[PH](=O)O)C(=O)O`, the Ki in experiment [1] (read-out: Ki) worked out at 420 nM. The Ratio Ki in the experiment on Escherichia coli [5] is 26.

`O=C(O)C[C@H](NC(=O)CP(=O)(O)CC(=O)O)C(=O)O`: the Ki in experiment [1] (read-out: Ki) came out at 3600 nM. For the same compound, the Ratio Ki in the experiment on Escherichia coli [5] worked out at 225.
